Reference: ChEMBL document CHEMBL3739379, “Anti-Candida activity and cytotoxicity of a large library of new N-substituted-1,3-thiazolidin-4-one derivatives” (Eur J Med Chem, 2016)
Converted amounts (≈) assume the structure as drawn.

Key:
[1] = Cytotoxicity against human Hep2 cells assessed as cell survival at 5 ug/ml after 24 hrs by trypan blue exclusion test (reference value: 87 to 94%); type: cell-based, HEp-2; conditions: read-out: Survival
[2] = test system: [Candida] sake; test: Antifungal activity against Candida sake clinical isolate after 24 hrs by sabouraud dextrose broth based microdilution method; type: functional; conditions: Fermentozyma sake
Procedure, shortened: (§1)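 Clinical isolates identified by conventional methods and subcultured for purity. Broth microdilution per NCCLS in Sabouraud dextrose broth; compounds dissolved in DMSO and serially diluted; inoculum 10^3/mL. Controls: fungi without compound, medium only. Incubated 24 h at 37 °C. MIC is the lowest concentration with complete growth inhibition by unaided eye. Values are geometric means over isolates per species.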

[3] = Cytotoxicity against human Hep2 cells assessed as cell survival after 24 hrs by trypan blue exclusion method; type: cell-based, HEp-2
Procedure, shortened: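 Hep2 cells grown in DMEM with 10% FBS and 1% streptomycin-penicillin at 37 °C, 5% CO2, used at 60-70% confluency. Seeded at 1 x 10^5/mL and exposed 24 h to five concentrations (0.05-100 µg/mL), DMSO ≤0.5%. Controls: medium alone, DMSO, 1 mM nitroprusside. Cells scraped, recovered 30 min, stained 1:1 with 0.4% Trypan blue, counted by two operators. Means of ≥3 independent experiments.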

[4] = test system: Candida albicans; test: Antifungal activity against Candida albicans clinical isolate after 24 hrs by sabouraud dextrose broth based microdilution method; type: functional; procedure, shortened: as §1
[5] = test system: Enterobacter sp.; test: Antibacterial activity against Enterobacter sp. after 18 to 22 hrs by broth microdilution method; type: functional
Procedure, shortened: (§2)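 Broth microdilution per NCCLS in Mueller-Hinton II broth; isolates subcultured for purity. Compounds dissolved in DMSO, serial dilutions 256 to 0.5 µg/mL; inoculum 10^5/mL. Controls: organism without compound, medium only. Incubation 18 to 22 h at 35 °C. MIC is the lowest concentration giving complete growth inhibition, read by unaided eye.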

[6] = test system: Staphylococcus haemolyticus; test: Antibacterial activity against Staphylococcus haemolyticus after 18 to 22 hrs by broth microdilution method; type: functional; procedure, shortened: as §2
[7] = Cytotoxicity against human Hep2 cells assessed as cell survival at 0.05 ug/ml after 24 hrs by trypan blue exclusion test (reference value: 87 to 94%); type: cell-based, HEp-2; conditions: read-out: Survival
[8] = Cytotoxicity against human Hep2 cells assessed as cell survival at 50 ug/ml after 24 hrs by trypan blue exclusion test (reference value: 87 to 94%); type: cell-based, HEp-2; conditions: read-out: Survival
[9] = test system: Proteus mirabilis; test: Antibacterial activity against Proteus mirabilis after 18 to 22 hrs by broth microdilution method; type: functional; procedure, shortened: as §2
[10] = test system: Staphylococcus aureus; test: Antibacterial activity against Staphylococcus aureus after 18 to 22 hrs by broth microdilution method; type: functional; procedure, shortened: as §2
[11] = test system: Enterococcus faecalis; test: Antibacterial activity against […] faecalis after 18 to 22 hrs by broth microdilution method; type: functional; procedure, shortened: as §2
[12] = test system: Klebsiella oxytoca; test: Antibacterial activity against Klebsiella oxytoca after 18 to 22 hrs by broth microdilution method; type: functional; procedure, shortened: as §2
[13] = test system: Escherichia coli; test: Antibacterial activity against Escherichia coli at after 18 to 22 hrs by broth microdilution method; type: functional; procedure, shortened: as §2
[14] = test system: Pichia kudriavzevii; test: Antifungal activity against Candida krusei clinical isolate after 24 hrs by sabouraud dextrose broth based microdilution method; type: functional; procedure, shortened: as §1
[15] = test system: Nakaseomyces glabratus; test: Antifungal activity against Candida glabrata clinical isolate after 24 hrs by sabouraud dextrose broth based microdilution method; type: functional; procedure, shortened: as §1
[16] = Cytotoxicity against human Hep2 cells assessed as cell survival at 100 ug/ml after 24 hrs by trypan blue exclusion test (reference value: 87 to 94%); type: cell-based, HEp-2; conditions: read-out: Survival
[17] = Cytotoxicity against human Hep2 cells assessed as cell survival at 0.5 ug/ml after 24 hrs by trypan blue exclusion test (reference value: 87 to 94%); type: cell-based, HEp-2; conditions: read-out: Survival
[18] = test system: Candida parapsilosis; test: Antifungal activity against Candida parapsilosis clinical isolate after 24 hrs by sabouraud dextrose broth based microdilution method; type: functional; conditions: Lodderomyces parapsilosis; procedure, shortened: as §1
[19] = test system: Staphylococcus warneri; test: Antibacterial activity against Staphylococcus warneri after 18 to 22 hrs by broth microdilution method; type: functional; procedure, shortened: as §2
[20] = test system: Candida tropicalis; test: Antifungal activity against Candida tropicalis clinical isolate after 24 hrs by sabouraud dextrose broth based microdilution method; type: functional; procedure, shortened: as §1
[21] = Selectivity index, ratio of CC50 for human Hep2 cells to MIC for Candida glabrata; design: species or system HEp-2
Procedure, shortened: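 Ratio of CC50 from the 24 h Trypan blue assay on Hep2 cells to the MIC against C. glabrata from the 24 h, 37 °C Sabouraud broth microdilution.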

| SMILES | viability at 24 h, 5 ug/ml [1] [%] | MIC [2] [µg/mL] | CC50 at 24 h [3] [µg/mL] | MIC [4] [µg/mL] | MIC [5] [µg/mL] | MIC [6] [µg/mL] | viability at 24 h, 0.05 ug/ml [7] [%] | viability at 24 h, 50 ug/ml [8] [%] | MIC [9] [µg/mL] | MIC [10] [µg/mL] | MIC [11] [µg/mL] | MIC [12] [µg/mL] | MIC [13] [µg/mL] | MIC [14] [µg/mL] | MIC [15] [µg/mL] | viability at 24 h, 100 ug/ml [16] [%] | viability at 24 h, 0.5 ug/ml [17] [%] | MIC [18] [µg/mL] | MIC [19] [µg/mL] | MIC [20] [µg/mL] | other results |
| --- | --- | --- | --- | --- | --- | --- | --- | --- | --- | --- | --- | --- | --- | --- | --- | --- | --- | --- | --- | --- | --- |
| CCCCC/C(C)=N/N=C1\SCC(=O)N1Cc1ccc([N+](=O)[O-])cc1 | 87 | 2 (≈ 5.52 µM) | 35 (≈ 96.6 µM) | 4 (≈ 11 µM) | > 256 | > 256 | 95.4 | 0 | > 256 | > 256 | > 256 | > 256 | > 256 | 2 (≈ 5.52 µM) | 1 (≈ 2.76 µM) | 0 | 93.5 | 2 (≈ 5.52 µM) | > 256 | 64 (≈ 177 µM) |  |
| C/C(=N\N=C1/SCC(=O)N1CN1C(=O)c2ccccc2C1=O)c1ccccn1 |  | 4 (≈ 10.2 µM) |  | 2 (≈ 5.08 µM) | > 256 | > 256 |  |  | > 256 | > 256 | > 256 | > 256 | > 256 | 32 (≈ 81.3 µM) | 32 (≈ 81.3 µM) |  |  | 4 (≈ 10.2 µM) | > 256 | 2 (≈ 5.08 µM) |  |
| O=C1c2ccccc2C(=O)N1CN1C(=O)CS/C1=N\N=C\c1cccc2ccccc12 |  | 128 (≈ 299 µM) |  | 256 (≈ 597 µM) | > 256 | > 256 |  |  | > 256 | > 256 | > 256 | > 256 | > 256 | 128 (≈ 299 µM) | 16 (≈ 37.3 µM) |  |  | 128 (≈ 299 µM) | > 256 | 128 (≈ 299 µM) |  |
| C/C(CC(C)C)=N\N=C1/SCC(=O)N1Cc1cccc2ccccc12 | 87.5 | 4 (≈ 11.3 µM) | 95 (≈ 269 µM) | 4 (≈ 11.3 µM) | > 256 | > 256 | 93.2 | 73.6 | > 256 | > 256 | > 256 | > 256 | > 256 | 2 (≈ 5.66 µM) | 1 (≈ 2.83 µM) | 46 | 91 | 2 (≈ 5.66 µM) | > 256 | 64 (≈ 181 µM) | Selectivity Index [21]: 95 |
| O=C1c2ccccc2C(=O)N1CN1C(=O)CS/C1=N\N=C\c1cccnc1 |  | 32 (≈ 84.3 µM) |  | 256 (≈ 675 µM) | > 256 | > 256 |  |  | > 256 | > 256 | > 256 | > 256 | > 256 | 8 (≈ 21.1 µM) | 8 (≈ 21.1 µM) |  |  | 16 (≈ 42.2 µM) | > 256 | 16 (≈ 42.2 µM) |  |
| O=C1CS/C(=N\N=C2CCCC2)N1Cc1ccc([N+](=O)[O-])cc1 | 51 | 16 (≈ 48.1 µM) | 28 (≈ 84.2 µM) | 2 (≈ 6.02 µM) | > 256 | > 256 | 95 | 0 | > 256 | > 256 | > 256 | > 256 | > 256 | 8 (≈ 24.1 µM) | 16 (≈ 48.1 µM) | 0 | 88 | 16 (≈ 48.1 µM) | > 256 | 1 (≈ 3.01 µM) |  |
| CC(C)=N/N=C1\SCC(=O)N1CN1C(=O)c2ccccc2C1=O | 61 | 2 (≈ 6.05 µM) | 22 (≈ 66.6 µM) | 4 (≈ 12.1 µM) | > 256 | > 256 | 86 | 0 | > 256 | > 256 | > 256 | > 256 | > 256 | 2 (≈ 6.05 µM) | 1 (≈ 3.03 µM) | 0 | 73 | 2 (≈ 6.05 µM) | > 256 | 1 (≈ 3.03 µM) |  |
| C/C(CC(C)C)=N\N=C1/SCC(=O)N1Cc1ccc([N+](=O)[O-])cc1 | 82 | 4 (≈ 11.5 µM) | 32 (≈ 91.8 µM) | 1 (≈ 2.87 µM) | > 256 | > 256 | 93 | 0 | > 256 | > 256 | > 256 | > 256 | > 256 | 2 (≈ 5.74 µM) | 1 (≈ 2.87 µM) | 0 | 92.5 | 2 (≈ 5.74 µM) | > 256 | 32 (≈ 91.8 µM) |  |
| C/C(CC(C)C)=N\N=C1/SCC(=O)N1CN1C(=O)c2ccccc2C1=O | 90 | 2 (≈ 5.37 µM) | 99 (≈ 266 µM) | 2 (≈ 5.37 µM) | > 256 | > 256 | 94 | 79 | > 256 | > 256 | > 256 | > 256 | > 256 | 2 (≈ 5.37 µM) | 1 (≈ 2.68 µM) | 47 | 92.8 | 2 (≈ 5.37 µM) | > 256 | 64 (≈ 172 µM) | Selectivity Index [21]: 99 |
| O=C1c2ccccc2C(=O)N1CN1C(=O)CS/C1=N\N=C\c1ccc2c(c1)OCO2 |  | 128 (≈ 303 µM) |  | 8 (≈ 18.9 µM) | > 256 | > 256 |  |  | > 256 | > 256 | > 256 | > 256 | > 256 | 32 (≈ 75.8 µM) | 8 (≈ 18.9 µM) |  |  | 128 (≈ 303 µM) | > 256 | 8 (≈ 18.9 µM) |  |
